Laboratory results reported in ChEMBL document CHEMBL3580635, “9-Hydroxycanthin-6-one, a β-Carboline Alkaloid from Eurycoma longifolia, Is the First Wnt Signal Inhibitor through Activation of Glycogen Synthase Kinase 3β without Depending on Casein Kinase 1α” (J Nat Prod, 2015).
Activity calls are given as the source filed them. The calls are words filed in the database; no cut-off is given here.

Assays:
[1] = target: T1, Glycogen synthase kinase-3 beta (Homo sapiens, UniProt P49841); assay: Activation of GSK-3beta in human SW480 cells assessed as increase in phosphorylation of beta-catenin at Ser37 at 10 to 30 uM after 24 hrs by Western blot analysis; format: cell-based
Summary of the method: (§1)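 SW480 cells, 1 × 10^6 per 90 mm dish, treated 24 h after seeding for 24 h. Whole-cell lysates made in Triton/deoxycholate buffer with phosphatase and protease inhibitors; cytosolic and nuclear fractions prepared by NE-PER. Proteins run on 10% SDS-PAGE, blotted to PVDF, probed, detected by ECL. Bands normalized to β-actin or histone H1.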
Target sequence in this assay (P49841 whole entry, looked up): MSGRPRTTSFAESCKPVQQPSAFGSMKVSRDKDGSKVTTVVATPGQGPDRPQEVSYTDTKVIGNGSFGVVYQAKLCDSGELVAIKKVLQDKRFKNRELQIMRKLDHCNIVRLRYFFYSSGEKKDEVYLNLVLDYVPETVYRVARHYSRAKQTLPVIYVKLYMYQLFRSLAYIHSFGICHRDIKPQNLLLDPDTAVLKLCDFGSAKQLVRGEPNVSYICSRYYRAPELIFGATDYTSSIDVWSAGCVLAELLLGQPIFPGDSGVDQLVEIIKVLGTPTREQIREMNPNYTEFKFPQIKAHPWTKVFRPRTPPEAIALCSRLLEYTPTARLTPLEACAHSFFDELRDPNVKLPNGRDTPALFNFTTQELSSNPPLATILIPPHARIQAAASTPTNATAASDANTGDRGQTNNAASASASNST

[2] = target: T1, Glycogen synthase kinase-3 beta; assay: Activation of GSK-3beta in human SW480 cells assessed as downregulation of beta-catenin expression in cytosolic fraction at 10 to 30 uM after 24 hrs by Western blot analysis; format: cell-based; summary of the method: as §1
Target sequence in this assay (P49841 whole entry, looked up): as above

[3] = target: T1, Glycogen synthase kinase-3 beta; assay: Activation of GSK-3beta in human SW480 cells assessed as increase in phosphorylation of beta-catenin at Ser37 at 30 uM after 24 hrs by Western blot analysis in presence of CK1alpha siRNA; format: cell-based
Summary of the method: (§2)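 SW480 cells, 5 × 10^4/well, grown 24 h, then transfected for 6 h with control or CK1α siRNA (10 pmol, Lipofectamine 2000). Compound then added in DMEM/10% FBS for 24 h. Whole-cell lysates Western blotted, normalized to β-actin.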
Target sequence in this assay (P49841 whole entry, looked up): as above

[4] = target: T1, Glycogen synthase kinase-3 beta; assay: Activation of GSK-3beta in human SW480 cells assessed as increase in phosphorylation of beta-catenin at Ser37 at 30 uM after 24 hrs by Western blot analysis in presence of GSK-3beta siRNA; format: cell-based
Summary of the method: (§3)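 SW480 cells, 1 × 10^5/well, grown 24 h, then transfected for 3 h with control or GSK3β siRNA (10 pmol, Lipofectamine 2000). Compound then added in DMEM/10% FBS for 24 h. Whole-cell lysates Western blotted, normalized to β-actin.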
Target sequence in this assay (P49841 whole entry, looked up): as above

[5] = target: T1, Glycogen synthase kinase-3 beta; assay: Inhibition of GSK-3beta phosphorylation at Ser9 in human SW480 cells at 30 uM after 24 hrs by Western blot analysis in presence of CK1alpha siRNA; format: cell-based; summary of the method: as §2
Target sequence in this assay (P49841 whole entry, looked up): as above

SW480 [6] = assay: Effect on CK1alpha expression in human SW480 cells at 10 to 30 uM after 24 hrs by Western blot analysis; format: functional, cell-based; summary of the method: as §1
[7] = target: T1, Glycogen synthase kinase-3 beta; assay: Activation of GSK-3beta in human SW480 cells assessed as increase in phosphorylation of beta-catenin at Ser33 at 30 uM after 24 hrs by Western blot analysis in presence of GSK-3beta siRNA; format: cell-based; summary of the method: as §3
Target sequence in this assay (P49841 whole entry, looked up): as above

Danio rerio [8] = species: Danio rerio; assay: Activation of GSK-3beta in zebrafish embryo assessed as suppression of zic2a gene expression in midbrain tectum at 300 uM measured 4 to 24 hrs post fertilization by in situ hybridization method in presence of MO, p53 MO; format: tissue-based
[9] = target: T1, Glycogen synthase kinase-3 beta; assay: Activation of GSK-3beta in human SW480 cells assessed as increase in phosphorylation of beta-catenin at Ser33 at 30 uM after 24 hrs by Western blot analysis in presence of CK1alpha siRNA; format: cell-based; summary of the method: as §2
HEK293 [10] = assay: Cytotoxicity against HEK293 cells assessed as cell viability after 24 hrs by fluorescence assay; format: cell-based; conditions: Homo sapiens, HEK293, 24 h
SW480 [11] = assay: Effect on GSK-3beta expression in human SW480 cells at 10 to 30 uM after 24 hrs by Western blot analysis; format: functional, cell-based; summary of the method: as §1
Danio rerio [12] = species: Danio rerio; assay: Induction of apoptosis in zebrafish embryo at 300 uM measured 10 to 24 hrs post fertilization by TUNEL assay in presence of MO, p53 MO; format: organism-based; conditions: in vivo
Summary of the method: (§4)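 TOPdGFP transgenic zebrafish embryos injected at the one- or two-cell stage with 5 ng control or p53 morpholino. Exposed 10–24 hpf at 28.5 °C in E3 medium containing 300 μM compound. TOPdGFP in the midbrain tectum imaged by fluorescence microscopy; apoptotic cells detected by TUNEL kit.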

Danio rerio [13] = species: Danio rerio; assay: Activation of GSK-3beta in zebrafish embryo assessed as reduction of pigment cells on tail at 300 uM measured 4 to 30 hrs post fertilization
SW480 [14] = assay: Cytotoxicity against Wnt-dependent human SW480 cells assessed as cell viability after 24 hrs by fluorescence assay; conditions: SW480, 24 h
[15] = Activation of GSK-3beta in zebrafish embryo assessed as suppression of Wnt/beta-catenin signaling pathway at 300 uM measured 10 to 24 hrs post fertilization by TOPdGFP reporter gene-based fluorescence microscopic analysis in presence of MO, p53 MO; conditions: Danio rerio; summary of the method: as §4
[16] = target: T1, Glycogen synthase kinase-3 beta; assay: Activation of GSK-3beta in human SW480 cells assessed as increase in phosphorylation of beta-catenin at Thr41 at 10 to 30 uM after 24 hrs by Western blot analysis; format: cell-based; summary of the method: as §1
[17] = target: Casein kinase I isoform alpha (Homo sapiens) (UniProt P48729); assay: Effect on CK1alpha in human SW480 cells assessed as change in phosphorylation of beta-catenin at Ser45 at 10 to 30 uM after 24 hrs by Western blot analysis; format: cell-based; summary of the method: as §1
[18] = target: T1, Glycogen synthase kinase-3 beta; assay: Activation of GSK-3beta in human SW480 cells assessed as increase in phosphorylation of beta-catenin at Thr41 at 30 uM after 24 hrs by Western blot analysis in presence of GSK-3beta siRNA; format: cell-based; summary of the method: as §3
[19] = target: T1, Glycogen synthase kinase-3 beta; assay: Activation of GSK-3beta in human SW480 cells assessed as increase in phosphorylation of beta-catenin at Ser37 at 30 uM after 24 hrs by Western blot analysis in presence of control siRNA; format: cell-based; summary of the method: as §3
[20] = target: T1, Glycogen synthase kinase-3 beta; assay: Activation of GSK-3beta in human SW480 cells assessed as increase in phosphorylation of beta-catenin at Thr41 at 30 uM after 24 hrs by Western blot analysis in presence of control siRNA; format: cell-based; summary of the method: as §3
RKO = assay: Cytotoxicity against Wnt-independent human RKO cells assessed as cell viability after 24 hrs by fluorescence assay; format: functional, cell-based
HCT-116 = assay: Cytotoxicity against Wnt-dependent human HCT116 cells assessed as cell viability after 24 hrs by fluorescence assay; format: functional, cell-based; conditions: HCT-116, 24 h
[21] = target: T1, Glycogen synthase kinase-3 beta; assay: Activation of GSK-3beta in human SW480 cells assessed as increase in phosphorylation of beta-catenin at Ser33 at 30 uM after 24 hrs by Western blot analysis in presence of control siRNA; format: cell-based; summary of the method: as §3
[22] = target: T1, Glycogen synthase kinase-3 beta; assay: Inhibition of GSK-3beta phosphorylation at Ser9 in human SW480 cells at 30 uM after 24 hrs by Western blot analysis in presence of control and GSK-3beta siRNA; format: cell-based; summary of the method: as §3
HEK-293T = assay: Cytotoxicity against HEK293T cells assessed as cell viability after 24 hrs by fluorescence assay; format: cell-based; conditions: Homo sapiens
Danio rerio [23] = species: Danio rerio; assay: Activation of GSK-3beta in zebrafish embryo assessed as reduction of BIO-induced eyeless phenotype appearance at 100 uM measured 4 to 30 hrs post fertilization; parameters: scale not given: the % may be the effect or the level left
Summary of the method: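 Zebrafish embryos exposed 4–30 hpf at 28.5 °C in E3 medium to BIO (0.5 μM) alone or BIO plus compound (100 μM), then examined under a stereomicroscope.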

[24] = target: T1, Glycogen synthase kinase-3 beta; assay: Activation of GSK-3beta in human SW480 cells assessed as downregulation of beta-catenin expression in nuclear fraction at 10 to 30 uM after 24 hrs by Western blot analysis; format: cell-based; summary of the method: as §1
[25] = Cytotoxicity against Wnt-dependent human DLD1 cells assessed as cell viability after 24 hrs by fluorescence assay; format: functional, cell-based; conditions: DLD-1, 24 h
Danio rerio [26] = species: Danio rerio; assay: Activation of GSK-3beta in zebrafish embryo assessed as suppression of mitf gene expression in neural crest cells at 300 uM measured 24 hrs post fertilization by in situ hybridization method in presence of MO, p53 MO; format: cell-based
HEK293 [27] = assay: Cytotoxicity against HEK293 cells transfected with SuperTOPFlash reporter gene assessed as cell viability at 5 to 20 uM after 24 hrs by fluorescence assay; format: cell-based; conditions: human, hek293, 24 h
Summary of the method: (§5)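 STF/293 cells seeded 3 × 10^4/well, grown 24 h, then exposed 24 h to compound diluted in medium (DMSO final below 0.1%). Cells washed, then given fluorescein diacetate 10 μg/mL in PBS for 1 h at 37 °C. Fluorescence read at ex 485/em 538 nm. Mean ± SE, n = 3.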

[28] = target: T1, Glycogen synthase kinase-3 beta; assay: Activation of GSK-3beta in HEK293 cells assessed as suppression of TCF/beta-catenin transcriptional activity after 24 hrs by SuperTOPFlash reporter gene assay; format: cell-based
Summary of the method: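 STF/293 cells (293 cells stably carrying SuperTOPFlash, seven LEF/TCF sites) seeded 3 × 10^4/well; 24 h later given compound plus LiCl (final 15 mM) for 24 h. Cells lysed and firefly luciferase read, compared with no-compound control. DMSO final below 0.1%. At least triplicate; mean ± SE, n = 3.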

[29] = target: T1, Glycogen synthase kinase-3 beta; assay: Activation of GSK-3beta in human SW480 cells assessed as increase in phosphorylation of beta-catenin at Ser33 at 10 to 30 uM after 24 hrs by Western blot analysis; format: cell-based; summary of the method: as §1
[30] = target: T1, Glycogen synthase kinase-3 beta; assay: Activation of GSK-3beta in human SW480 cells assessed as increase in phosphorylation of beta-catenin at Thr41 at 30 uM after 24 hrs by Western blot analysis in presence of CK1alpha siRNA; format: cell-based; summary of the method: as §2
HEK293 [31] = assay: Cytotoxicity against HEK293 cells transfected with SuperTOPFlash reporter gene assessed as cell viability at 10 to 40 uM after 24 hrs by fluorescence assay; format: cell-based; conditions: human, hek293, 24 h; summary of the method: as §5
HEK293 [32] = assay: Cytotoxicity against HEK293 cells transfected with SuperTOPFlash reporter gene assessed as cell viability at 2.5 to 10 uM after 24 hrs by fluorescence assay; format: cell-based; conditions: human, hek293, 24 h; summary of the method: as §5

Chain of Casein kinase I isoform alpha (Homo sapiens) (P48729 2-337 limits assumed): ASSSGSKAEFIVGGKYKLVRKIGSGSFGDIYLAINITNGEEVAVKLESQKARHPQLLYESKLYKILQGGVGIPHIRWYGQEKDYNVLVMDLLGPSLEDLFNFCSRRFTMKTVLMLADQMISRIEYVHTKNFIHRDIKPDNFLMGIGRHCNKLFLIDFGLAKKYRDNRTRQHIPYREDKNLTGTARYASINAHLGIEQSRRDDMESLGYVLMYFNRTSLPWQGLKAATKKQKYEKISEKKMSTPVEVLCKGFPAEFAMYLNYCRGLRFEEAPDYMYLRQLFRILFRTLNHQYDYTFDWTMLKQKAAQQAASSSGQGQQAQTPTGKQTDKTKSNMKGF

O=c1ccc2nccc3c4ccc(O)cc4n1c23
Activity [1]: Active | Activity [2]: Active | Activity [3]: Active | Activity [4]: inactive | inhibition [5]: Active | Activity (SW480 [6]): inactive | Activity [7]: inactive | Activity (Danio rerio [8]): Active | Activity [9]: Active | IC50 (HEK293 [10]): 36.7 µM | Activity (SW480 [11]): inactive | Activity (Danio rerio [12]): Non-toxic | Activity (Danio rerio [13]): Active | IC50 (SW480 [14]): 17.4 µM | Activity [15]: Active | Activity [16]: Active | Activity [17]: inactive | Activity [18]: inactive | Activity [19]: Active | Activity [20]: Active | IC50 (RKO): > 40 µM | IC50 (HCT-116): 30 µM | Activity [21]: Active | inhibition [22]: Active | IC50 (HEK-293T): > 40 µM | Activity (Danio rerio [23]): 46% | Activity [24]: Active | IC50 [25]: > 40 µM | Activity (Danio rerio [26]): Active | Activity (HEK293 [27]): Non-toxic | Activity [28]: Dose-dependent effect | IC50 [28]: 6.8 µM | Activity [29]: Active | Activity [30]: Active

O=c1ccc2nccc3c4ccc(O[C@@H]5O[C@H](CO)[C@@H](O)[C@H](O)[C@H]5O)cc4n1c23
IC50 (HEK293 [10]): 36.7 µM | IC50 (SW480 [14]): > 40 µM | IC50 (RKO): > 40 µM | IC50 (HCT-116): > 40 µM | IC50 (HEK-293T): > 40 µM | IC50 [25]: > 40 µM | Activity [28]: Dose-dependent effect | IC50 [28]: 11.6 µM | Activity (HEK293 [31]): Non-toxic

CC(=O)O[C@@H]1C[C@H]2C(C)(C)C(=O)C=C[C@]2(C)[C@H]2CC[C@]3(C)C(=CC[C@H]3[C@H]3COC(=O)C3)[C@@]21C
Activity (HEK293 [32]): Non-toxic | IC50 (HEK293 [10]): 31.2 µM | IC50 (SW480 [14]): 11.2 µM | IC50 (RKO): 26.4 µM | IC50 (HCT-116): 24.4 µM | IC50 (HEK-293T): > 40 µM | IC50 [25]: 31.7 µM | Activity [28]: Dose-dependent effect | IC50 [28]: 3 µM
